Assay [1] concerns AT2 receptor. Particulars: cited from earlier work; for Induction of neurite outgrowth: NG108-15 cells.
The next assay concerns p42/p44mapk pathway. Particulars: cited from earlier work.
In assay [2] the target is T1, AT2 receptor (Sus scrofa, UniProt A0A4X1W622).
T1 sequence (A0A4X1W622 1-362): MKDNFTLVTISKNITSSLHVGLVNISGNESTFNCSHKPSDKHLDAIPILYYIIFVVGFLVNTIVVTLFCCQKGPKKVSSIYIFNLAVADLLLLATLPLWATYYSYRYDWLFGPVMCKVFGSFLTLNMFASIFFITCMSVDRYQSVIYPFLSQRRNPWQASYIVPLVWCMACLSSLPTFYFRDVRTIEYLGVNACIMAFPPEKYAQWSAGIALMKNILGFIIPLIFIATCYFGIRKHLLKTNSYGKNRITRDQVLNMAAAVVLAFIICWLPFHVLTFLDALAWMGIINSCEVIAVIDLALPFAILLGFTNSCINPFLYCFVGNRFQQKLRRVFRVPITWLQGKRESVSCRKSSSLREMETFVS
Description: AT2 receptor binding, displacement of [125I]Ang II from pig uterus. Particulars: versus compound 3. In general terms: Loss of bound radioactivity is the signal in a displacement assay; it reports binding, not function.

In assay [3] the test system is AT2 receptor. Description: Neurite outgrowth assay in NG108-15 cells. The assay is classed as cell-based. The following applies: for Function (10 nM): three days, alone, with 10 μM PD 123319 or 100 nM Ang II. An outline of the steps: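 NG108-15 cells (passages 18–25; DMEM, 10% FBS, HAT, gentamycin; 37 °C, 7% CO2) plated at 3.6 × 10^4 cells/35 mm dish. They were treated once daily for three days from 24 h post-plating with 10 nM test compound (some also 100 nM). Test compound was added alone or 30 min before 100 nM Ang II; 10 μM PD 123319 was given 30 min before agonist. On day 4, phase-contrast micrographs were scored as % of ≥400 cells bearing a neurite longer than the cell body. Duplicates, three independent experiments, mean ± SEM, two-way ANOVA.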

The target in assay [4] is AT2 receptor. Particulars: AT2R antagonist; cited from earlier work.

Entries after “also recorded” stand apart in the source; their conditions may differ.

Consider `CC(C)(C)c1cc(C=C(C#N)C(N)=S)cc(C(C)(C)C)c1O` [AG879, α-cyano-(3,5-di-t-butyl-4-hydroxy)thiocinnamide], for which, in the assay on AT2 receptor [1], the “Effect on neurite outgrowth (inhibition)” value is “total”. For the same compound, the “Inhibition of the p42/p44mapk pathway” value in the assay on p42/p44mapk pathway is “only partially inhibits”. As for `CCCCOC(=O)NS(=O)(=O)c1ccc2c(c1-c1ccc(Cn3ccnc3)cc1)CCC2C(C)C` (centres unmarked) [Compound 7a, N-(Butoxycarbonyl)-4-[4-(imidazol-1-yl)-methylphenyl]-1-isopropylindan-5-sulfonamide], the “Loss in affinity compared to non rigidified analogue 3” value on AT2 receptor [2] is recorded as about 200 times. In the assay on AT2 receptor [3] (10 nM, NG108-15 cells), the “Degree of neurite outgrowth induced” value is reported as “highest degree of neurite outgrowth among this set of compounds” and the “Function (10 nM)” value is recorded as “strong agonistic effect; also recorded: Agonist”. As for `CCCCOC(=O)NS(=O)(=O)c1ccc2c(c1-c1ccc(Cn3ccnc3)cc1)CCC2C(C)C` (centres unmarked) [Compound 7b, N-(Butoxycarbonyl)-4-[4-(imidazol-1-yl)-methylphenyl]-1-isopropylindan-5-sulfonamide], the “Function (10 nM)” value in the assay on AT2 receptor [3] (10 nM, NG108-15 cells) was “antagonism; also recorded: Antagonist”. On the same count and under the same terms, with `CCCCOC(=O)NS(=O)(=O)c1ccc2c(c1-c1cccc(Cn3ccnc3)c1)CCC2C(C)C` (centres unmarked) [Compound 8a, N-(Butoxycarbonyl)-4-[3-(imidazol-1-yl)-methylphenyl]-1-isopropylindan-5-sulfonamide] the entry was “Antagonist”; with `CCCCOC(=O)NS(=O)(=O)c1ccc2c(c1-c1cccc(Cn3ccnc3)c1)CCC2C(C)C` (centres unmarked) [Compound 8b, N-(Butoxycarbonyl)-4-[3-(imidazol-1-yl)-methylphenyl]-1-isopropylindan-5-sulfonamide], “Antagonist”; with `CCCCOC(=O)NS(=O)(=O)c1cc2c(cc1-c1ccc(Cn3ccnc3)cc1)CCC2C(C)C` (centres unmarked) [Compound 9a, N-(Butoxycarbonyl)-5-[4-(imidazol-1-yl)-methylphenyl]-1-isopropylindan-6-sulfonamide], “agonistic properties; also recorded: Agonist”.

For `CCCCOC(=O)NS(=O)(=O)c1cc2c(cc1-c1ccc(Cn3ccnc3)cc1)CCC2C(C)C` (centres unmarked) [Compound 9b, N-(Butoxycarbonyl)-5-[4-(imidazol-1-yl)-methylphenyl]-1-isopropylindan-6-sulfonamide], the “Function (10 nM)” value in the assay with AT2 receptor [3] (10 nM, NG108-15 cells) is “agonistic properties; also recorded: Agonist”. As for `CCCCOC(=O)NS(=O)(=O)c1cc2c(cc1-c1cccc(Cn3ccnc3)c1)CCC2C(C)C` (centres unmarked) [Compound 10a, N-(Butoxycarbonyl)-5-[3-(imidazol-1-yl)-methylphenyl]-1-isopropylindan-6-sulfonamide], the “Function (10 nM)” value with AT2 receptor [3] (10 nM, NG108-15 cells) is reported as “Antagonist”. In the case of `CCCCOC(=O)NS(=O)(=O)c1cc2c(cc1-c1cccc(Cn3ccnc3)c1)CCC2C(C)C` (centres unmarked) [Compound 10b, N-(Butoxycarbonyl)-5-[3-(imidazol-1-yl)-methylphenyl]-1-isopropylindan-6-sulfonamide], the “Function (10 nM)” value in the assay with AT2 receptor [3] (10 nM, NG108-15 cells) was “agonistic effect; also recorded: Agonist”. A word on the IC50: it is the concentration at which inhibition is half-maximal. In the case of `Cc1cc(Cn2cnc3c2C[C@@H](C(=O)O)N(C(=O)C(c2ccccc2)c2ccccc2)C3)ccc1N(C)C` [PD 123319, reference compound], the “Effect of co-incubation on induced neurite outgrowth” value in the assay with AT2 receptor [3] (10 μM PD 123319 co-incubated with agonists) is listed as “reduced the induced neurite outgrowth”. In addition, in the assay on AT2 receptor [3] (PD 123319 alone, data not shown), the “Morphology on treatment alone” value is recorded as “did not alter the morphology compared to untreated cells”. On AT2 receptor [4], the IC50 is 34 nM.

On to “Ang II: hypertensive octapeptide angiotensin II”, for which the “Induction of neurite outgrowth” value in the assay on AT2 receptor [1] is “induces neurite outgrowth”. Regarding “Nα-nicotinoyl-Tyr-(Nα-Cbz-Arg)-Lys-His-Pro-Ile [CGP-42112]”, in the assay on AT2 receptor [1], the “Induction of neurite outgrowth” value is on record as “induces neurite outgrowth”.

Values taken from article PMC7451071 (MedChemComm, 2019).
